The list is not random: actives were taken first. Their share in the collection is about 4.7%.
RGS4 pot = RGS4 potentiators or activators, primary screen, cell-based, HEK293 M3R inducible RGS4, calcium flux | carbachol calcium flux Fluo4; hits give low values | B-score at 10 µM | actives 0.92% (n = 310,000) | AID 463111, 2010;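 active = B-score of the integrated calcium signal more than 4 SD below the library mean, with starting fluorescence not abnormally high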;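 also: negative B-score means reduced calcium response which marks RGS4 activation or potentiation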
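Test system: HEK293 cells with stable M3R and inducible RGS4; also added: carbachol at ECmax as muscarinic agonist stimulus; schedule: dye loading 30 min 37 °C, buffer rest 30 min RT; technique: kinetic calcium fluorescence imaging with Fluo4-AM dye, 2 µM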
MrgX1 PAM = positive allosteric modulators of MrgX1, primary screen, HEK293 cells, Fluo-4 calcium flux; Mas-related G-protein coupled receptor member X1 (Homo sapiens), Q96LB2; FDSS; hits give high values; B-score at 10 µM; actives 0.63% (n = 310,000);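 active = plate-corrected calcium response at least 3 library SD above typical, normal starting fluorescence, not activating the receptor alone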;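 also: compound read alongside a low EC10 to EC30 dose of BAM8-22 agonist; peak minus trough fluorescence over baseline measured at the second addition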
Target sequence (Q96LB2 whole entry, looked up): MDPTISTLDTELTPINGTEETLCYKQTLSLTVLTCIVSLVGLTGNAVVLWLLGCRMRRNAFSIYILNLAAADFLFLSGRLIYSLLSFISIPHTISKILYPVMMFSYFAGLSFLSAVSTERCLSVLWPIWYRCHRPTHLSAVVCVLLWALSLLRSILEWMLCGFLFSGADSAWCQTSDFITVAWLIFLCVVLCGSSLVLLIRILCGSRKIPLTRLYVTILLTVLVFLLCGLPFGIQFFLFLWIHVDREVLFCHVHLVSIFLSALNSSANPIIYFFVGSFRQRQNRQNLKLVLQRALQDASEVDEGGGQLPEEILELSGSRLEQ
MrgX1 antag = antagonists of human MrgX1 receptor, primary screen, HEK293 cells, Fluo-4 calcium flux; Mas-related G-protein coupled receptor member X1 (Homo sapiens), Q96LB2; BAM8-22 antagonism; hits give low values; B-score at 10 µM; actives 1.3% (n = 310,000);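 active = calcium-response B-score plate-corrected more than 3 library SD below zero, starting fluorescence within 5 deviations, no agonist response on first addition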;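 also: peak minus trough fluorescence over baseline after final BAM8-22 challenge near maximal dose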
RGS4 inh = RGS4 inhibitors, primary screen, cell-based, HEK293 M3R inducible RGS4, calcium flux. Fluo-4 calcium flux; hits give high values; triggered by carbachol at its EC20. B-score at 10 µM. actives 0.45% (n = 310,000). Regulator of G-protein signaling 4 (Homo sapiens), P49798. AID 463165, 2010;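 active = B-score, a plate-corrected calcium signal, over three deviations above library mean, with baseline fluorescence within five deviations of library mean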;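 also: RGS4 expression induced by doxycycline in cells with stable M3 receptor; B-score is computed from the integrated fluorescence ratio over baseline after carbachol; higher B-score means a larger calcium signal and so more RGS4 inhibition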
Target sequence (P49798 whole entry, looked up): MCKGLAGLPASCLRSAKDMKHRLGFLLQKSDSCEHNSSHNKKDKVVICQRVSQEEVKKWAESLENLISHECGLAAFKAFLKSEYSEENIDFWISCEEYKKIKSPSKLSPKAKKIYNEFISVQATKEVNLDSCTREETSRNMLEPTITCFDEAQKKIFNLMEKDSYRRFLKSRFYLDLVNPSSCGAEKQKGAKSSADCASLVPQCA
MrgX1 agonist = agonists of human MrgX1 receptor, primary screen, HEK293 cells, Fluo-4 calcium flux; Fluo-4 calcium fluorescence, agonist mode; hits give high values; B-score at 10 µM; actives 0.44% (n = 310,000);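 active = calcium response B-score plate-corrected fluorescence ratio at least 3 library SD, with starting fluorescence B-score inside 5 SD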
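Test system: HEK293 cells stably expressing human MrgX1 receptor; Input: fifteen thousand cells per well; Dosing: compound delivered in addition one of three; Schedule: overnight seeding, then 1 h dark dye loading; Technique: Fluo-4 NW calcium fluorescence; Measure: B-scored fluorescence response ratio; Controls: positive and negative controls per plate.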
KCC2 mod = KCC2 cotransporter modulators, thallium flux, primary screen, cell-based, HEK293 KCC2, FluoZin-2 fluorescence, MLSMR | Solute carrier family 12 member 5 (Homo sapiens), Q9H2X9 | KCC2 cells, thallium flux FluoZin-2 fluorescence | B-score of Tl+ flux slope (higher = more flux/activation; lower = inhibition) at 10 µM | actives 2.2% (n = 190,000);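 active = thallium flux slope and its plate-corrected score both differing from the plate sample mean at a set confidence after two filtering rounds, in either direction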;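 also: slope of fluorescence scaled to starting intensity during 10 to 20 s after thallium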
KCC2 sec1 = KCC2 modulators in sodium-free buffer, confirmation, cell-based, HEK293 KCC2, thallium flux, secondary assay; AID 1713, 2009; normalised thallium flux (F/F0 slope) at 10 µM; shares compounds with KCC2 mod; FluoZin2 fluorescence; hits give high values; actives 15% (n = 3,700);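 active = thallium flux slope above the same plate's solvent-only control mean plus 3 SD; inconclusive = the two replicate wells disagree; inactive = no significant difference from solvent-only control wells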
KCC2 bumet counter = thallium flux persisting under bumetanide in KCC2 cells, confirmation, counter-screen for KCC2 modulator project, cell-based, HEK293 KCC2, FluoZin2, secondary assay 3; shares compounds with KCC2 mod; actives 49% (n = 3,700); AID 1714, 2009; HEK293-KCC2 + bumetanide/ouabain; hits give high values; normalized thallium flux at 10 µM;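 active = thallium entry rate above the same plate's blocked-transporter control wells by more than 3 SD; inconclusive = the two repeat wells disagree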;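 also: raw slope of fluorescence over initial fluorescence between 10 and 20 s after thallium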
KCC2 secondary2 = KCC2 modulators without ouabain present, confirmation, cell-based, HEK293 KCC2, thallium flux, FluoZin2, secondary assay 2. shares compounds with KCC2 mod. normalized thallium flux at 10 µM. actives 23% (n = 3,700). thallium flux FluoZin2 fluorescence; actives lie on both sides; F/F0 rise rate, 10–20 s post-thallium;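 active = thallium flux slope more than 3 SD above or below the plate's solvent-only control mean, mostly below; inconclusive = the two repeat wells disagreed; inactive = no significant shift from solvent-only controls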
HEK counter1 = thallium flux modulation in parental HEK cells, confirmation, counter-screen for KCC2 modulator project, cell-based, counterscreen 1; shares compounds with KCC2 mod; HEK293 parental cells, thallium flux FluoZin2, ouabain; baseline-ratio fluorescence slope, 10–20 s after thallium; thallium flux rate (normalised fluorescence) at 10 µM; actives 46% (n = 3,700);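 active = thallium flux rate significantly above the same plate's solvent-only control wells, beyond their mean plus 3 SD; inconclusive = the two replicate wells gave conflicting results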
KCC2 ouabain = KCC2 inhibitors and activators, ouabain retest, confirmation, HEK-KCC2 cells; shares compounds with KCC2 mod; actives 48% (n = 3,700); raw Tl+ flux slope (below DMSO = inhibition, above = activation) at 10 µM; HEK293-KCC2, thallium flux FluoZin2 fluorescence; bidirectional: low = inhibitor, high = activator;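 active = thallium flux slope beyond 3 SD from same-plate DMSO control mean in most replicates, usually higher, sometimes lower; inconclusive = repeat tests gave conflicting results; inactive = no significant difference from controls in most replicates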;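 also: slope of initial-normalized fluorescence between seconds 10 and 20 after thallium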
HEK counter2 = native HEK Tl+ uptake effects, second counter-screen – HEK cells, counterscreen 2, counter-screen for KCC2 modulator project, confirmation; AID 1718, 2009; shares compounds with KCC2 mod; actives 33% (n = 3,700); thallium flux slope at 10 µM; HEK293 parental, thallium flux FluoZin-2 fluorescence slope;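 active = thallium flux slope above the same plate's solvent-control mean plus 3 SD in both duplicate wells; inconclusive = duplicate wells that disagreed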;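 also: run without ouabain in cells lacking the KCC2 cotransporter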
RGS4 activ val = reduced carbachol calcium response, RGS4-induced M3R cells, confirmation, RGS4 activator project, cell-based, HEK293 M3R/RGS4 inducible, calcium flux, duplicate; shares compounds with RGS4 pot; carbachol calcium flux Fluo4; inhibition, % at 10 µM; actives 89% (n = 1,100); AID 602282, 2012;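 active = inhibition above 3 SD of the buffer control wells, cut at about 41% in these data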;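 also: signal is the integrated peak-minus-minimum Fluo4 fluorescence over baseline ratio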
M3R Ca counter = RGS4 activator counter-screen hit in non-induced cells; shares compounds with RGS4 pot; HEK293 M3R non-induced RGS4, Fluo4 calcium flux; after carbachol challenge at its EC90; inhibition, % at 10 µM; actives 82% (n = 1,100); AID 602283;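 active = inhibition exceeding 3 SD of buffer-only control wells, cut at about 26% in these data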;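 also: percent drop in integrated peak-minus-baseline over baseline Fluo4 ratio after carbachol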
MrgX1 ag reconf = MrgX1 receptor agonists, duplicate retest, confirmation, HEK293 cells, Fluo-4 calcium flux; shares compounds with MrgX1 agonist; Fluo-4 calcium fluorescence, FDSS; activation, % at 10 µM; actives 78% (n = 600); AID 602412, 2012;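 active = calcium signal rise, corrected for plate position, at least 3 library SD high, with starting brightness within 5 such deviations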
MrgX1 antag conf = MrgX1 receptor antagonists, duplicate retest, confirmation, HEK293 cells, Fluo-4 calcium flux; remaining BAM8-22 calcium response % of control (hits give low values), % at 10 µM; shares compounds with MrgX1 antag; AID 602420, 2012; actives 19% (n = 2,300); BAM8-22 calcium flux; hits give low values;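 active = remaining agonist calcium response no higher than 100% minus 3 SD of agonist-only control wells, with starting fluorescence near control levels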;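 also: agonist BAM8-22 given at a near maximal EC90 to ECmax level; peak minus minimum fluorescence divided by baseline after agonist addition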
HEK293 Ca flux = nonspecific calcium signal in parental HEK293, confirmation, counter-screen for MrgX1 antagonist project, parental HEK293 cells, Fluo-4 calcium flux. shares compounds with MrgX1 antag. Fluo-4 calcium fluorescence, FDSS. fluorescence ratio F(max-min)/F0 at 10 µM. actives 2% (n = 4,000). AID 624111, 2012;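 active = duplicate-averaged calcium fluorescence ratio at least three times the standard deviation of buffer wells, a nonspecific response in parental cells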
HEK293 Ca counter = calcium response in parental HEK293 cells, primary screen, counter-screen for MrgX1 allosteric activator project, cell-based, Fluo-4 calcium flux, duplicate. shares compounds with MrgX1 antag. Fluo-4 fluorescence ratio; hits give high values. fluorescence ratio F(max-min)/F0 at 10 µM. actives 0.4% (n = 4,000);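 active = calcium fluorescence ratio, averaged over duplicates, at least 3 SD of the buffer-well ratio, meaning a nonspecific response in receptor-free cells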;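 also: untransfected parental HEK293 lacking MrgX1 used as counterscreen for MrgX1 allosteric activators; fluorescence change taken during the second addition on a kinetic imager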
HEK293 Ca cntr2 = calcium response in parental HEK293 cells, primary screen, counter-screen for MrgX1 agonist project, cell-based, Fluo-4 calcium flux, duplicate, agonist mode; shares compounds with MrgX1 antag; Fluo-4 calcium fluorescence (FDSS); hits give high values; fluorescence ratio F(max-min)/F0 at 10 µM; actives 8.7% (n = 4,000);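 active = calcium fluorescence ratio at least three times the spread of buffer wells, meaning a non-specific response in parental cells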
Each line names hits and unclear results; the compound was inactive in the other large screens (follow-up assays come after a bar, where shown).

CCc1nc2c(c(=O)[nH]1)C1(CCCC1)Cc1ccccc1-2	none (no result: KCC2 mod) | KCC2 sec1 inactive | KCC2 bumet counter inactive | KCC2 secondary2 inactive | HEK counter1 inactive | KCC2 ouabain inactive | HEK counter2 inactive
COc1cc(OC)cc(C(=O)NC(=S)NNC(=O)[C@H]2C[C@@H]2c2ccccc2)c1	RGS4 pot -11, MrgX1 agonist 109, KCC2 mod 58.7 | KCC2 sec1 0.0234 | KCC2 bumet counter 0.0778 | KCC2 secondary2 0.0426 | HEK counter1 0.0326 | KCC2 ouabain 0.0591 | HEK counter2 0.0162 | RGS4 activ val 84.5 | M3R Ca counter 77.3 | MrgX1 ag reconf 580.2% | HEK293 Ca flux inactive | HEK293 Ca counter inactive | HEK293 Ca cntr2 110
CCOC(=O)c1cccc(C(=O)Nc2nc3ccc(OC)cc3s2)n1	MrgX1 antag -5.03, KCC2 mod 91.2 | KCC2 sec1 0.0268 | KCC2 bumet counter 0.0791 | KCC2 secondary2 inconclusive | HEK counter1 0.0409 | KCC2 ouabain 0.0405 | HEK counter2 0.0393 | MrgX1 antag conf inactive | HEK293 Ca flux inactive | HEK293 Ca counter inactive | HEK293 Ca cntr2 inactive
Nc1c(C(=O)c2ccccc2)sc2snc(SCC(=O)c3ccccc3)c12	MrgX1 agonist 32 (no result: KCC2 mod) | KCC2 sec1 inactive | KCC2 bumet counter inactive | KCC2 secondary2 inactive | HEK counter1 inactive | KCC2 ouabain inactive | HEK counter2 inactive | MrgX1 ag reconf 225% | HEK293 Ca flux 0.41 | HEK293 Ca counter inactive | HEK293 Ca cntr2 55
CCOc1ccc(CNC(=O)c2cc3oc4ccccc4c3n2C)cc1	none
